From ChEMBL document CHEMBL4145611, “Discovery of Marinoquinolines as Potent and Fast-Acting Plasmodium falciparum Inhibitors with in Vivo Activity” (J Med Chem, 2018)
Blank lines part the entries; values can stand above or below the compound they belong to. Activity calls are given as the source filed them. The calls are words filed in the database; no cut-off is given here.

Assays:
Plasmodium falciparum [1] = assay: Plasmodicidal activity against Plasmodium falciparum 3D7A infected in erythrocytes assessed as parasite survival at 10 times IC50 pre-incubated for 24 hrs followed by compound washout and measured after 24 hrs by […] incorporation assay (reference value: 100%); format: functional
Plasmodium falciparum [2] = assay: Plasmodicidal activity against Plasmodium falciparum 3D7A infected in erythrocytes assessed as parasite survival at 10 times IC50 pre-incubated for 48 hrs followed by compound washout and measured after 24 hrs by […] incorporation assay (reference value: 100%); format: functional
Plasmodium falciparum [3] = assay: Antiplasmodial activity against chloroquine-sensitive blood parasite forms of Plasmodium falciparum 3D7 infected in RBC by SYBR green assay; format: functional, organism-based; settings: 3D7, Erythrocyte
How it was run: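 3D7 blood-stage cultures, sorbitol-synchronized twice beforehand, used at 5-10% parasitemia with >80% rings, diluted to 0.5% parasitemia and 2% hematocrit with graded compound (0.05% DMSO), triplicate; artesunate and chloroquine controls. SYBR green I lysis-buffer fluorescence at 485/535 nm; IC50 from curve fit relative to drug-free medium.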

HepG2 = assay: Cytotoxicity against human HepG2 cells assessed as reduction in cell viability after 24 hrs by MTT assay; format: cell-based; settings: HepG2, 24 h
How it was run: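 HepG2 cells in RPMI-1640 with 10% heat-inactivated serum, seeded 5×10^3 per well, allowed to adhere 18 h at 37 °C, then exposed to compound (400–6.2 µM) for 24 h at 37 °C, 5% CO2. MTT (5 mg/mL) for 3 h, formazan dissolved in DMSO, absorbance 570 nm with 630 nm background; viability as percent of untreated control.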

[4] = Therapeutic index, ratio of EC50 for human HepG2 cells to IC50 for chloroquine-sensitive blood parasite forms of Plasmodium falciparum 3D7; format: toxicity; settings: read-out: TI
Plasmodium falciparum [5] = assay: Antiplasmodial activity against chloroquine-sensitive asynchronous form of Plasmodium falciparum 3D7 infected in RBC after 72 hrs by SYBR green assay; format: functional, organism-based; settings: 3D7, Erythrocyte
How it was run: (§1)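 Sorbitol-synchronized 3D7 cultures of each stage (or asynchronous) diluted to 0.5% parasitemia, 2% hematocrit, exposed to graded compound concentrations (0.05% DMSO) for 72 h in triplicate. Read-out: lysis buffer (20 mM Tris pH 7.5, 5 mM EDTA, 0.008% saponin, 0.08% Triton X-100) with SYBR green I 1:20000, fluorescence 485/535 nm, uninfected erythrocytes as background; IC50 by curve fitting versus drug-free growth.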

Plasmodium falciparum [6] = assay: Antiplasmodial activity against chloroquine-sensitive ring form of Plasmodium falciparum 3D7 infected in RBC after 72 hrs by SYBR green assay; format: functional, organism-based; settings: 3D7, Erythrocyte; how it was run: as §1
Plasmodium falciparum [7] = assay: Antiplasmodial activity against chloroquine-sensitive trophozoite form of Plasmodium falciparum 3D7 infected in RBC after 72 hrs by SYBR green assay; format: functional, organism-based; settings: 3D7, Erythrocyte; how it was run: as §1
Plasmodium falciparum [8] = assay: Antiplasmodial activity against chloroquine-sensitive schizont form of Plasmodium falciparum 3D7 infected in RBC after 72 hrs by SYBR green assay; format: functional, organism-based; settings: 3D7, Erythrocyte; how it was run: as §1
Plasmodium falciparum [9] = assay: Antiplasmodial activity against early ring stage form of Plasmodium falciparum assessed as induction of alterations in parasite morphology at 10 times IC50 concentration after 8 to 16 hrs by microscopic analysis; format: functional, organism-based
Plasmodium berghei [10] = assay: Antiplasmodial activity against Plasmodium berghei NK65 infected in Swiss mouse assessed as reduction in parasitemia at 50 mg/kg, po administered via gavage for 3 consecutive days post infection measured on day 5 post infection relative to control; format: functional; parameters: scale not given: the % may be the effect or the level left
How it was run: (§2)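 P. berghei NK65 suppressive test: adult Swiss outbred mice (20±2 g) inoculated ip with 1×10^5 infected red cells, randomized to groups, dosed daily for three days by oral gavage or ip injection with test compound at 50 mg/kg in 3% (v/v) DMSO; CQ 20 mg/kg and vehicle groups in parallel. Giemsa-stained tail-blood smears on days 5, 7, 9; inhibition = [(C−T)/C]×100 versus untreated control.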

Plasmodium berghei [11] = assay: Antiplasmodial activity against Plasmodium berghei NK65 infected in Swiss mouse assessed as reduction in parasitemia at 50 mg/kg, po administered via gavage for 3 consecutive days post infection measured on day 9 post infection relative to control; format: functional; parameters: scale not given: the % may be the effect or the level left; how it was run: as §2
Plasmodium berghei [12] = assay: Antiplasmodial activity against Plasmodium berghei NK65 infected in Swiss mouse assessed as mouse survival at 50 mg/kg, po administered for 3 consecutive days post infection measured on day 9 post infection (reference value: 19 +/- 5 days); format: functional
[13] = Metabolic stability in rat liver microsomes assessed as compound remaining at 4 uM after 30 mins in presence of NADPH by HPLC analysis; format: ADME, microsome; settings: read-out: Stability
How it was run: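 Rat pooled liver microsomes (final 2 mg/mL protein) in 0.1 M phosphate buffer pH 7.4 with 30 mM MgCl2 and 10 mM NADPH; compounds at 4 µM final; verapamil 0.1 mM positive control. Reactions quenched with ice-cold acetonitrile at set times; parent remaining measured by LC-MS/MS; first-order depletion rate used to derive half-life.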

Plasmodium berghei [14] = assay: Antiplasmodial activity against Plasmodium berghei NK65 infected in Swiss mouse assessed as reduction in parasitemia at 50 mg/kg, po administered via gavage for 3 consecutive days post infection measured on day 7 post infection relative to control; format: functional; parameters: scale not given: the % may be the effect or the level left; how it was run: as §2
Mus musculus [15] = assay: Toxicity in Swiss mouse assessed as survival at 1000 mg/kg, ip measured up to 30 days; format: organism-based; settings: in vivo, 720 h
How it was run: (§3)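 Single 1000 mg/kg dose given to mice by gavage or ip injection, 3 mice per group. Survival and body weight followed against untreated controls over 30 days of observation.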

Mus musculus [16] = assay: Toxicity in Swiss mouse assessed as effect on body weight at 1000 mg/kg, ip measured after 30 days; format: organism-based; settings: in vivo, 720 h; how it was run: as §3

Structure (SMILES): O=C1C(O)=C([C@H]2CC[C@H](c3ccc(Cl)cc3)CC2)C(=O)c2ccccc21 [ATOVAQUONE]
Survival (Plasmodium falciparum [1]): 68%
Survival (Plasmodium falciparum [2]): 40%

Structure (SMILES): COc1ccc2c(c1)nc(-c1ccc(Cl)cc1)c1[nH]ccc12
IC50 (Plasmodium falciparum [3]; read-out: IC50): 600 nM
EC50 (HepG2): > 250000 nM
selectivity ratio [4]: > 417
IC50 (Plasmodium falciparum [5]): 460 nM
IC50 (Plasmodium falciparum [6]): 600 nM
IC50 (Plasmodium falciparum [7]): 380 nM
IC50 (Plasmodium falciparum [8]): 500 nM
Activity (Plasmodium falciparum [9]): Active
Activity (Plasmodium berghei [10]): 0%
Activity (Plasmodium berghei [11]): 0%
Survival (Plasmodium berghei [12]): 22 days
remaining at 0.5 h, 4 µM [13]: 15%
Activity (Plasmodium berghei [14]): 0%
Activity (Mus musculus [15]): Non-Toxic
Activity (Mus musculus [16]): Non-Toxic

Second part, led by results:

IC50 (Plasmodium falciparum [3]; read-out: IC50): 61 nM
IC50 (Plasmodium falciparum [3]; read-out: pIC50 (converted)): 61.7 nM
Structure (SMILES): COc1ccc2c(c1)nc(-c1c[nH]c3ccccc13)c1[nH]ccc12
EC50 (HepG2): 20000 nM
selectivity ratio [4]: 328

IC50 (Plasmodium falciparum [3]; read-out: IC50): 1300 nM
Structure (SMILES): COc1ccc2c(c1)nc(-c1ccc(N)cc1)c1[nH]ccc12
EC50 (HepG2): > 750000 nM
selectivity ratio [4]: > 576

IC50 (Plasmodium falciparum [3]; read-out: IC50): 1300 nM
Structure (SMILES): COC(=O)c1ccc(-c2nc3cc(OC)ccc3c3cc[nH]c23)cc1
EC50 (HepG2): > 250000 nM
selectivity ratio [4]: > 192
